The structures appear in SMILES notation.

The test system of assay [1] is Influenza A virus. Nature of the assay: Antiviral activity against adamantane-resistant zanamivir-,oseltamivir-susceptible Influenza A virus (A/Washington/01/2007(H3N2)) harboring M2 S31N mutant infected in MDCK cells assessed as inhibition of viral replication after 3 days by microscopic analysis using crystal violet stain. In kind it is functional, organism-based. In a few lines: (§1)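 Confluent MDCK-ATCC monolayers infected with virus diluted to give 15–45 plaques/well. Adsorption 1 h at 37°C without drug, then washed. Overlaid with 0.8% agarose in MEM containing drug plus TPCK-trypsin: 3 μg/ml for seasonal viruses, 2 μg/ml for 2009 A(H1N1). Incubated 3 days at 37°C, 5% CO2. Ethanol-fixed, crystal violet-stained, plaques counted. EC50 by curve fit; duplicates on three occasions, mean ± SD.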

Assay [2] has as its system Influenza B virus. Nature of the assay: Antiviral activity against oseltamivir-susceptible zanamivir-, adamantane-resistant Influenza B virus (B/Michigan/20/2005) harboring neuraminidase H274Y mutant infected in MDCK cells assessed as inhibition of viral replication after 3 days by microscopic analysis using crystal violet stain. In kind it is functional, cell-based.
Assay [3] concerns Influenza A virus. Nature of the assay: Antiviral activity against adamantane-, zanamivir-susceptible oseltamivir-resistant Influenza A virus (A/New Jersey/15/2007(H1N1)) harboring neuraminidase H274Y mutant infected in MDCK cells assessed as inhibition of viral replication after 3 days by microscopic analysis using crystal violet stain. Format: functional, organism-based. In short, it runs like this:
as §1

In assay [4] the test system is Influenza B virus. Nature of the assay: microbe, parasite or virus in culture. Conditions: B/Memphis/20/96, MDCK, 72 h.
Assay [5] relates to Influenza A virus. Nature of the assay: Antiviral activity against adamantane-, oseltamivir-, zanamivir-resistant Influenza A virus (A/Idaho/01/2009(H1N1)) harboring neuraminidase H274Y mutant infected in MDCK cells assessed as inhibition of viral replication after 3 days by microscopic analysis using crystal violet stain. In kind it is functional, organism-based, Influenza A virus (A/Idaho/01/2008(H1N1)). In a few lines:
as §1

The test system of assay [6] is Influenza A virus. Put plainly: Antiviral activity against adamantane-resistant zanamivir-,oseltamivir-susceptible Influenza A virus (A/New Hampshire/01/2009(H3N2)) harboring M2 S31N mutant infected in MDCK cells assessed as inhibition of viral replication after 3 days by microscopic analysis using crystal violet stain. Format: functional, organism-based. In short, it runs like this:
as §1

Assay [7] relates to Influenza A virus. Nature of the assay: Antiviral activity against oseltamivir-susceptible zanamivir-, adamantane-resistant Influenza A virus (A/Texas/12/2007 (clone)(H3N2)) harboring neuraminidase E119V mutant and harboring M2 S31N mutant infected in MDCK cells assessed as inhibition of viral replication after 3 days by microscopic analysis using crystal violet stain. In kind it is functional, organism-based, Influenza A virus (A/Texas/12/2007(H3N2)). In a few lines:
(§2)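 MDCK-ATCC confluent monolayers infected with pretitrated virus (15–45 plaques per well), 1 h adsorption at 37°C, 5% CO2, without drug. Inoculum removed, PBS wash, then 0.8% agarose overlay in MEM with drug and 3 μg/ml TPCK-trypsin. 3 days at 37°C, ethanol fixation, crystal violet stain, plaques counted. EC50 by curve fit, mean of three experiments in duplicate ± SD.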

Assay [8] has as its system Influenza A virus. Put plainly: Antiviral activity against adamantane-, zanamivir-susceptible oseltamivir-resistant Influenza A virus (A/Florida/21/2008(H1N1)) harboring neuraminidase H274Y mutant infected in MDCK cells assessed as inhibition of viral replication after 3 days by microscopic analysis using crystal violet stain. Format: functional, organism-based. In short, it runs like this: as §2

Consider `NC(=O)c1nc(F)cnc1O` [FAVIPIRAVIR], for which the EC50 (usually the midpoint of the concentration-response curve) was found to be 4.46 µM in the assay on Influenza A virus [1]; 5.03 µM in the assay with Influenza B virus [2]; 4.9 µM with Influenza A virus [3]; 1.21 µM in the assay with Influenza B virus [4]; 2.93 µM in the assay with Influenza A virus [5]; 4.08 µM in the assay on Influenza A virus [6]. The concentration for a half-maximal effect (EC50) turned out to be 5.22 µM in the assay with Influenza A virus [7] and 1.59 µM in the assay with Influenza A virus [8].

(Values after ChEMBL document CHEMBL1671691 (Antimicrob Agents Chemother, 2010).)
